Converted amounts (≈) assume the structure as drawn.
Legend:
Cryptococcus neoformans [1] = assay: Antifungal activity against Cryptococcus neoformans ATCC 24067 after 48 to 72 hrs by broth microdilution method; type: functional
Method in brief: (§1)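 CLSI M27-A3 broth microdilution. Isolates subcultured twice on SDA, 48 h at 35°C. Saline suspension adjusted to 70% transmittance at 530 nm, then diluted to 1-5 x10^3 cells/mL in RPMI with L-glutamine, 0.165 M MOPS, pH 7.0. Compounds in DMSO, tested at […]. 35°C for 48-72 h. MIC read visually as the lowest concentration giving an optically clear well.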

Vero = assay: Cytotoxicity against African green monkey Vero cells assessed as cell viability measured after 48 hrs by MTT assay; type: cell-based; details: Chlorocebus sabaeus
Method in brief: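 VERO cells in D-MEM with 5% FBS, used up to 20 passages. Seeded 1 x 10^4 cells/well, pre-incubated 24 h at 37°C. Exposed 48 h at 37°C, 5% CO2, to eight nonserial dilutions from 100 to 0.0128 µM, with 0.5% DMSO control. MTT reduction read-out, corrected for background and blank. IC50 reported as median with 95% CI. Triplicate, two independent experiments.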

[2] = Cytotoxicity against C57BL/6 mouse peritoneal macrophages assessed as cell viability measured after 48 hrs by MTT assay; type: cell-based; details: C57BL/6, Peritoneal macrophage cell
Method in brief: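 Thioglycollate-elicited peritoneal macrophages from male C57BL/6 mice, 6–8 weeks old, in RPMI with 10% FBS. Seeded 1 x 10^5 cells/well, pre-incubated 24 h at 37°C. Exposed 48 h at 37°C, 5% CO2, to eight nonserial dilutions from 100 to 0.0128 µM, with 0.5% DMSO control. MTT read-out, % inhibition versus DMSO control. IC50 reported as median with 95% CI. Triplicate, two independent experiments.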

[3] = Selectivity index, ratio of IC50 for African green monkey Vero cells to MIC for Cryptococcus neoformans ATCC 24067; type: toxicity, cell-based
[4] = Selectivity index, ratio of IC50 for C57BL/6 mouse peritoneal macrophages to MIC for Cryptococcus neoformans ATCC 24067
Method in brief: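 SI = IC50/MIC. Thioglycollate-elicited peritoneal macrophages from C57BL/6 mice are seeded at 1 x 10^5/well. They are exposed for 48 h at 37°C to eight concentrations from 100 to 0.0128 µM. Viability read by MTT versus 0.5% DMSO control, triplicate in two experiments.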

[5] = system: Cryptococcus bacillisporus; assay: Antifungal activity against Cryptococcus gattii ATCC 32608 after 48 to 72 hrs by broth microdilution method; type: functional
Method in brief: (§2)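 CLSI M27-A3 broth microdilution in RPMI with L-glutamine, buffered to pH 7.0 with 0.165 M MOPS. Colonies grown twice on SDA, 48 h at 35°C. Inoculum set to 70% transmittance at 530 nm, then diluted to 1-5 x10^3 cells/mL. Test agents dissolved in DMSO, serially diluted, tested at 0.1 to 62.5 µM. Plates held at 35°C for 48-72 h. MIC is the lowest concentration giving an optically clear well, read visually against drug-free growth controls.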

[6] = system: Cryptococcus gattii species complex; assay: Antifungal activity against Cryptococcus gattii 23/10993 after 48 to 72 hrs by broth microdilution method; type: functional, Cryptococcus bacillisporus; method in brief: as §2
Cryptococcus neoformans [7] = assay: Ratio of compound MIC for Cryptococcus neoformans 5396 in presence of amphotericin B to compound MIC for Cryptococcus neoformans 5396 in absence of amphotericin B by checkerboard microtiter test; type: functional
Method in brief: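 Checkerboard microdilution: eight two-fold dilutions of test compound (0.11 to 15.6 µM) crossed with amphotericin B (0.025 to 3.9 µM, in DMSO) or fluconazole (0.48 to 62.5 µM, in water). Inoculum per CLSI M27-A3 in RPMI-MOPS pH 7.0, 1-5 x10^3 cells/mL. Growth 48 to 72 h. Effective MIC is the combination concentration giving complete inhibition. FICs derived from MICs in combination versus alone.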

[8] = system: Cryptococcus gattii species complex; assay: Antifungal activity against Cryptococcus gattii L28/02 after 48 to 72 hrs by broth microdilution method; type: functional, Cryptococcus bacillisporus; method in brief: as §2
[9] = system: Cryptococcus gattii species complex; assay: Antifungal activity against Cryptococcus gattii 547/OTTI-97-PI-10 after 48 to 72 hrs by broth microdilution method; type: functional, Cryptococcus bacillisporus; method in brief: as §2
[10] = system: Cryptococcus gattii species complex; assay: Antifungal activity against Cryptococcus gattii 135L/03 after 48 to 72 hrs by broth microdilution method; type: functional, Cryptococcus bacillisporus; method in brief: as §2
[11] = system: Cryptococcus gattii species complex; assay: Antifungal activity against Cryptococcus gattii 196L/03 after 48 to 72 hrs by broth microdilution method; type: functional, Cryptococcus bacillisporus; method in brief: as §2
[12] = system: Cryptococcus gattii species complex; assay: Antifungal activity against Cryptococcus gattii L27/01 after 48 to 72 hrs by broth microdilution method; type: functional, Cryptococcus bacillisporus; method in brief: as §2
[13] = system: Cryptococcus gattii species complex; assay: Antifungal activity against Cryptococcus gattii ICB181 after 48 to 72 hrs by broth microdilution method; type: functional, Cryptococcus bacillisporus; method in brief: as §2
[14] = system: Cryptococcus gattii species complex; assay: Antifungal activity against Cryptococcus gattii L24/01 after 48 to 72 hrs by broth microdilution method; type: functional, Cryptococcus bacillisporus; method in brief: as §2
[15] = system: Cryptococcus gattii species complex; assay: Antifungal activity against Cryptococcus gattii LMM818 after 48 to 72 hrs by broth microdilution method; type: functional, Cryptococcus bacillisporus; method in brief: as §2
[16] = system: Cryptococcus gattii species complex; assay: Antifungal activity against Cryptococcus gattii 1913ER after 48 to 72 hrs by broth microdilution method; type: functional, Cryptococcus bacillisporus; method in brief: as §2
Cryptococcus neoformans [17] = assay: Antifungal activity against Cryptococcus neoformans ATCC 28957 after 48 to 72 hrs by broth microdilution method; type: functional; method in brief: as §1
Cryptococcus neoformans [18] = assay: Antifungal activity against Cryptococcus neoformans ATCC 62066 after 48 to 72 hrs by broth microdilution method; type: functional
Cryptococcus neoformans [19] = assay: Antifungal activity against Cryptococcus neoformans CN31 after 48 to 72 hrs by broth microdilution method; type: functional; method in brief: as §1
Cryptococcus neoformans [20] = assay: Antifungal activity against Cryptococcus neoformans 96806 after 48 to 72 hrs by broth microdilution method; type: functional; method in brief: as §1
Cryptococcus neoformans [21] = assay: Antifungal activity against Cryptococcus neoformans 5396 after 48 to 72 hrs by broth microdilution method; type: functional; method in brief: as §1
Cryptococcus neoformans [22] = assay: Antifungal activity against Cryptococcus neoformans LMM820 after 48 to 72 hrs by broth microdilution method; type: functional; method in brief: as §1
Cryptococcus neoformans [23] = assay: Antifungal activity against Cryptococcus neoformans F10 after 48 to 72 hrs by broth microdilution method; type: functional; method in brief: as §1
Cryptococcus neoformans [24] = assay: Antifungal activity against Cryptococcus neoformans 28JF after 48 to 72 hrs by broth microdilution method; type: functional; method in brief: as §1
Cryptococcus neoformans [25] = assay: Antifungal activity against Cryptococcus neoformans VM-MCMMPI after 48 to 72 hrs by broth microdilution method; type: functional; method in brief: as §1
Cryptococcus neoformans [26] = assay: Antifungal activity against Cryptococcus neoformans 27JF after 48 to 72 hrs by broth microdilution method; type: functional; method in brief: as §1
Cryptococcus neoformans [27] = assay: Antifungal activity against Cryptococcus neoformans WP after 48 to 72 hrs by broth microdilution method; type: functional; method in brief: as §1

In the case of `COc1ccc(-c2csc(N/N=C/C3CCCCC3)n2)cc1`, the MIC (Cryptococcus neoformans [1]) is reported as 1.9 µM (≈ 0.599 µg/mL), the IC50 (Vero) is reported as > 100 µM and the IC50 [2] is reported as > 100 µM. For the same compound, the selectivity ratio [3] was 52.6, the Ratio [4] was 52.63 and the MFC [5] was 3.9 µM (≈ 1.23 µg/mL). The MIC [5] was 2.9 µM (≈ 0.915 µg/mL), the MFC [6] was 3.9 µM (≈ 1.23 µg/mL) and the MIC [6] was 2.6 µM (≈ 0.82 µg/mL). The “fractional inhibitory concentration index (FICI)” value (Cryptococcus neoformans [7]) was 2.07, the MFC [8] was 7.8 µM (≈ 2.46 µg/mL) and the MIC [8] was 4.2 µM (≈ 1.32 µg/mL). The MFC [9] was 3.9 µM (≈ 1.23 µg/mL), the MIC [9] was 2.6 µM (≈ 0.82 µg/mL) and the MFC [10] was 3.9 µM (≈ 1.23 µg/mL). It also gave an MIC [10] of 2.6 µM (≈ 0.82 µg/mL), an MFC [11] of 3.9 µM (≈ 1.23 µg/mL) and an MIC [11] of 2.9 µM (≈ 0.915 µg/mL). For the same compound, the MFC [12] was 3.9 µM (≈ 1.23 µg/mL), the MIC [12] was 2.2 µM (≈ 0.694 µg/mL) and the MFC [13] was 1.9 µM (≈ 0.599 µg/mL). For the same compound, the MIC [13] was 1.4 µM (≈ 0.442 µg/mL), the MFC [14] was 3.9 µM (≈ 1.23 µg/mL) and the MIC [14] was 2.9 µM (≈ 0.915 µg/mL). It also gave an MFC [15] of 7.8 µM (≈ 2.46 µg/mL), an MIC [15] of 4.5 µM (≈ 1.42 µg/mL) and an MFC [16] of 3.9 µM (≈ 1.23 µg/mL). For the same compound, the MIC [16] was 2.2 µM (≈ 0.694 µg/mL), the MFC (Cryptococcus neoformans [17]) was 3.9 µM (≈ 1.23 µg/mL) and the MIC (Cryptococcus neoformans [17]) was 2.2 µM (≈ 0.694 µg/mL). For the same compound, the MFC (Cryptococcus neoformans [18]) was 7.8 µM (≈ 2.46 µg/mL), the MIC (Cryptococcus neoformans [18]) was 1.9 µM (≈ 0.599 µg/mL) and the MFC (Cryptococcus neoformans [19]) was 3.9 µM (≈ 1.23 µg/mL). It also gave an MIC (Cryptococcus neoformans [19]) of 1.9 µM (≈ 0.599 µg/mL), an MFC (Cryptococcus neoformans [20]) of 1.9 µM (≈ 0.599 µg/mL) and an MIC (Cryptococcus neoformans [20]) of 1.9 µM (≈ 0.599 µg/mL). For the same compound, the MFC (Cryptococcus neoformans [21]) was 3.9 µM (≈ 1.23 µg/mL), the MIC (Cryptococcus neoformans [21]) was 2.2 µM (≈ 0.694 µg/mL) and the MFC (Cryptococcus neoformans [22]) was 7.8 µM (≈ 2.46 µg/mL). For the same compound, the MIC (Cryptococcus neoformans [22]) was 3.2 µM (≈ 1.01 µg/mL), the MFC (Cryptococcus neoformans [23]) was 3.9 µM (≈ 1.23 µg/mL) and the MIC (Cryptococcus neoformans [23]) was 2.2 µM (≈ 0.694 µg/mL). For the same compound, the MFC (Cryptococcus neoformans [24]) was 7.8 µM (≈ 2.46 µg/mL), the MIC (Cryptococcus neoformans [24]) was 3.5 µM (≈ 1.1 µg/mL) and the MFC (Cryptococcus neoformans [25]) was 3.9 µM (≈ 1.23 µg/mL). The MIC (Cryptococcus neoformans [25]) was 2.2 µM (≈ 0.694 µg/mL), the MFC (Cryptococcus neoformans [26]) was 7.8 µM (≈ 2.46 µg/mL) and the MIC (Cryptococcus neoformans [26]) was 3.5 µM (≈ 1.1 µg/mL). For the same compound, the MFC (Cryptococcus neoformans [27]) was 3.9 µM (≈ 1.23 µg/mL) and the MIC (Cryptococcus neoformans [27]) was 3.2 µM (≈ 1.01 µg/mL).
